Screening results as filed in PubChem.
Shown are actives, neighbours in structure and some others; about 5.9% of the full set was active somewhere.
T cruzi growth-1: inhibitors of T. cruzi proliferation; inhibition, % at 8.34 µM; 5.9% of 77,000 active; T. cruzi beta-gal in NIH3T3, GalScreen luminescence, 90 h;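 active means mean inhibition above about 93%, with at least 55% of replicates each passing it, limit read from the data, passing the limit was not always enough; inconclusive means only one of those two conditions holds; inactive means neither condition holds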
Pf Dd2 growth: inhibitors of Plasmodium falciparum Dd2 growth; P. falciparum Dd2 growth, SYBR Green, 72 h; hits give low values; 2.3% of 94,000 active; activity change, % at 10 µM; in the data active means activity change below about -80%; inconclusive means no clear call, values can overlap the other calls
IDH1 mut inh: IDH1 R132H (human) inhibition | O75874 | IDH1 R132H reductase, diaphorase/resazurin fluorescence, 60 min | inhibition, % at 10 µM | 0.18% of 70,000 active; in the data active means inhibition above about 34%; inconclusive means no clear call, values can overlap the other calls; inactive means below about 11%;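 further: 0% = DMSO and 100% = no enzyme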
Target sequence (O75874 whole entry R132H): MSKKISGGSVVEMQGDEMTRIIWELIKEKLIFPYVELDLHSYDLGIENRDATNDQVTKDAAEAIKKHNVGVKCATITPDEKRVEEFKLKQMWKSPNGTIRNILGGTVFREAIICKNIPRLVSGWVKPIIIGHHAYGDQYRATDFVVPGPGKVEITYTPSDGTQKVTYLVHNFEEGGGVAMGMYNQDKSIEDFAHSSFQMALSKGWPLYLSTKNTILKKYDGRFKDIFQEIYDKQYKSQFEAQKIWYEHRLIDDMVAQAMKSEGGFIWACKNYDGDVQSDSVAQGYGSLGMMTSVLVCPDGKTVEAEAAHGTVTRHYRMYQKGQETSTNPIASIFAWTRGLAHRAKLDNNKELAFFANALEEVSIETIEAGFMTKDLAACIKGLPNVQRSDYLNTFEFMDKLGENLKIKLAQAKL
GASC1 inh: inhibitors of human demethylase GASC-1 KDM4C; Q9H3R0; GST-KDM4C 2-372, H3K9me3 peptide, LANCE TR-FRET; inhibition, % at 12.5 µM; 0.15% of 96,000 active; AID 720574;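 active means mean replicate inhibition above about 25%, with at least 55% of replicates also reaching it, limit read from the data, passing the limit was not always enough; inconclusive means only one of those two conditions met; inactive means neither condition met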
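System: N-terminal GST-fused human GASC-1 (KDM4C) fragment, residues 2-372; amount: enzyme final amount 10 nM; incubation: reaction 30 min RT, detection step 1 h RT; medium: HEPES buffer, pH 7.5, plus ascorbate; technique: LANCE TR-FRET, Eu antibody, ULight-streptavidin, EDTA, ex 340 nm, em 618/671 nm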
T cruzi growth-2: inhibitors of T. cruzi proliferation; shares compounds with T cruzi growth-1; T. cruzi beta-gal in NIH3T3, GalScreen luminescence, 90 h; inhibition, % at 8.35 µM; 72% of 5,600 active;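 active means mean replicate inhibition above about 95% and at least 55% of replicates individually reaching it, limit read from the data; inconclusive means only one of the two criteria is met; inactive means neither criterion is met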
T cruzi growth-3: blocks T. cruzi growth in NIH3T3 host cells | T. cruzi beta-gal in NIH3T3, GalScreen luminescence, 90 h | inhibition, % at 2.09 µM | shares compounds with T cruzi growth-1 | AID 651740 | 21% of 5,600 active;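 active means mean inhibition above about 95%, with at least 55% of replicates also reaching it, limit read from the data; inconclusive means meets just one of the two conditions; inactive means meets neither condition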;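 further: plate controls were neutral control median for no effect and positive control median for full effect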
NIH3T3 tox: cytotoxicity in mouse NIH/3T3 fibroblasts; shares compounds with T cruzi growth-1; NIH/3T3 viability, CellTiter-Glo ATP luminescence, 90 h; cytotoxicity (signal decrease), % at 8.35 µM; 14% of 5,600 active; AID 651742;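 active means mean signal decrease across replicates above about 35% based on untreated-well scatter, with enough replicates individually passing, limit read from the data; inconclusive means no rule stated though some were filed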;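 further: 0% = median of neutral control wells and 100% = median of positive control wells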
3T3 cytotox 2: kills mouse NIH/3T3 fibroblasts | inhibition, % at 24.9 µM | NIH/3T3 viability, CellTiter-Glo ATP luminescence, 90 h | 56% of 5,600 active | shares compounds with T cruzi growth-1;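 active means mean loss of cell viability signal at or above a set limit, and enough replicates individually reaching it; inconclusive means meets only the mean limit or only the replicate share; inactive means meets neither condition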;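 further: 0% = median of neutral control wells and 100% = median of positive control wells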
Active calls of the source: *; ? = inconclusive; nt = no result given.

SMILES	T cruzi growth-1	Pf Dd2 growth	IDH1 mut inh	GASC1 inh	T cruzi growth-2	T cruzi growth-3	NIH3T3 tox	3T3 cytotox 2
COc1ccc(NC(=O)Nc2ccc3c(c2)C(=O)N([C@H](C)CO)C[C@H](C)[C@@H](CN(C)C(=O)Nc2ccc4c(c2)OCO4)OCCCC[C@H](C)O3)cc1	43	-25	1	1	nt	nt	nt	nt
N#C[C@@H]1[C@@H](c2ccc(C#Cc3cccc(F)c3)cc2)[C@H](CO)N1C(=O)C1CCC1	99*	-36	nt	-1	104*	105*	14	-3
C[C@@H]1CN([C@@H](C)CO)C(=O)c2cc(NC(=O)Nc3ccc4c(c3)OCO4)ccc2O[C@@H](C)CCCCO[C@H]1CN(C)C	100*	9	-1	0	112*	8	-3	6
COc1ccccc1-c1ccc2c(c1)O[C@@H](CN(C)S(=O)(=O)c1ccc(F)cc1)[C@H](C)CN([C@H](C)CO)S2(=O)=O	18	36	-1	-1	nt	nt	nt	nt
COCC#Cc1ccc2c(c1)O[C@H](CN(C)S(=O)(=O)c1cccc(F)c1)[C@@H](C)CN([C@H](C)CO)S2(=O)=O	?	-70	0	-1	70	10	20	69*
Cc1ccc(-c2nc3cc(NC(=O)COc4ccccc4[N+](=O)[O-])ccc3o2)cc1	nt	nt	0	nt	nt	nt	nt	nt
COc1ccc(C#Cc2ccc([C@H]3[C@H](CO)N4CCCCN(C(=O)Nc5ccccc5F)C[C@@H]34)cc2)cc1	84	-75	nt	-3	nt	nt	nt	nt
CN(C)c1ccc2c(c1)[C@H]1C[C@H](CC(=O)NCc3ccc(Oc4ccccc4)cc3)O[C@H](CO)[C@H]1O2	135*	-90*	-2	9	76	32	-9	56*
COc1ccc2c3c([nH]c2c1)[C@@H](CO)N(Cc1cccnc1)CC31CCN(C(=O)c2cccnc2)CC1	nt	-16	nt	0	nt	nt	nt	nt
COc1ccc(S(=O)(=O)N(C)C[C@@H]2Oc3ccc(NC(=O)Nc4ccc(C(F)(F)F)cc4)cc3C(=O)N([C@@H](C)CO)C[C@@H]2C)cc1	?	-16	1	-5	102*	57	?	46*
CCOC(=O)c1c(NC(=O)c2cccc(S(=O)(=O)N3CCCCCC3)c2)sc2c1CCC2	nt	nt	0	nt	nt	nt	nt	nt
O=C(Cn1nc(C(F)(F)F)c2c1CCCCC2)Nc1ccc(S(=O)(=O)N2CCCC2)cc1	nt	nt	0	nt	nt	nt	nt	nt
CC(C)C#Cc1ccc([C@@H]2[C@@H](CO)N3CCCCN(C(=O)Nc4ccccc4)C[C@@H]23)cc1	106*	19	nt	2	112*	86	18	105*
O=C(Nc1ccc(Cl)cc1)N[C@H]1CC[C@@H](CCNC(=O)c2ccccc2F)O[C@@H]1CO	142*	-8	0	0	36	14	-9	-18
COc1cccc(S(=O)(=O)N(C)C[C@@H]2Oc3cc(C4=CCCC4)ccc3S(=O)(=O)N([C@H](C)CO)C[C@@H]2C)c1	107*	-68	0	0	104*	81	27	27*
C[C@@H]1CN([C@H](C)CO)S(=O)(=O)c2ccc(C3=CCCCC3)cc2O[C@@H]1CN(C)Cc1ccccc1	125*	-62	2	-1	97*	102*	26	105*
C[C@@H]1CCCCO[C@H](CN(C)Cc2ccccc2)[C@@H](C)CN([C@@H](C)CO)C(=O)c2cc(NC(=O)c3ccncc3)ccc2O1	98*	-13	3	-1	16	-36	-18	-25
C[C@@H]1CN([C@@H](C)CO)S(=O)(=O)c2ccc(-c3ccncc3)cc2O[C@@H]1CN(C)Cc1cncnc1	89	35	0	1	nt	nt	nt	nt
Cc1cc(Nc2cnn(-c3nc4ccccc4o3)c(=O)c2Cl)ccc1Br	nt	nt	1	nt	nt	nt	nt	nt
Cc1c(-n2c(/C=C\c3ccc([N+](=O)[O-])o3)nc3ccccc3c2=O)c(=O)n(-c2ccccc2)n1C	nt	nt	-1	nt	nt	nt	nt	nt
C[C@@H]1CCCCO[C@@H](CN(C)S(=O)(=O)c2ccccc2)[C@@H](C)CN([C@H](C)CO)C(=O)c2cc(NC(=O)Nc3ccc(C(F)(F)F)cc3)ccc2O1	56	-71	1	0	nt	nt	nt	nt
Cc1ccc(S(=O)(=O)N(C)C[C@@H]2OCCCC[C@@H](C)Oc3ccc(NC(=O)Nc4ccc(F)cc4)cc3C(=O)N([C@@H](C)CO)C[C@@H]2C)cc1	107*	-85*	1	1	111*	105*	1	47*
C=C1CC[C@@]2(OC1)O[C@H]1CC3[C@@H]4CC=C5C[C@H](O[C@@H]6OC[C@H](O)[C@H](O)[C@H]6O[C@@H]6O[C@@H](C)[C@H](O)[C@@H](O)[C@H]6O)C[C@@H](O)[C@]5(C)C4CC[C@]3(C)[C@H]1[C@@H]2C (some centres not stated)	nt	nt	0	nt	nt	nt	nt	nt
C[C@@H]1CN([C@@H](C)CO)S(=O)(=O)c2ccc(C#CC3CC3)cc2O[C@H]1CN(C)Cc1ccccc1	120*	-52	1	1	95*	76	50*	106*
CN1C[C@@H](O)COC[C@@H]2O[C@H](CC(=O)N3CCN(c4ccccc4)CC3)CC[C@H]21	109*	-28	nt	1	90	71	-3	-4
SMILES	T cruzi growth-1	Pf Dd2 growth	IDH1 mut inh	GASC1 inh	T cruzi growth-2	T cruzi growth-3	NIH3T3 tox	3T3 cytotox 2
C[C@@H]1CCCCO[C@H](CN(C)S(=O)(=O)c2cccs2)[C@H](C)CN([C@H](C)CO)C(=O)c2cc(NC(=O)Nc3ccc(F)cc3)ccc2O1	?	-85*	nt	-4	113*	100*	-16	12
C[C@@H]1CCCCO[C@H](CN(C)Cc2ccc(Cl)c(Cl)c2)[C@H](C)CN([C@@H](C)CO)C(=O)c2cc(NC(=O)Nc3ccc(C(F)(F)F)cc3)ccc2O1	60	?	0	1	nt	nt	nt	nt
COc1ccc(NC(=O)Nc2ccc3c(c2)[C@@H]2C[C@H](CC(=O)NCCc4ccccc4)O[C@@H](CO)[C@@H]2O3)cc1	176*	-17	1	-2	105*	?	7	11
N#C[C@@H]1[C@@H](c2ccc(C#CCC3CCCC3)cc2)[C@H](CO)N1C(=O)c1ccccn1	97*	-24	nt	0	?	112*	-1	107*
COC(=O)CCCCCCC(=O)N/N=C/c1c(CO)cnc(C)c1O	nt	nt	0	nt	nt	nt	nt	nt
CCN(CC(=O)Nc1ccc2c(c1)OCCO2)S(=O)(=O)c1ccc2ccccc2c1	nt	nt	0	nt	nt	nt	nt	nt
COC(=O)/C=C(\C)CCC1(C)C(C)CCC2(C)C(C)=CC(=O)CC21 (configuration not stated)	nt	nt	0	nt	nt	nt	nt	nt
CCOC(=O)c1ccccc1NC(=O)CSc1nc2ccccc2[nH]1	nt	nt	0	nt	nt	nt	nt	nt
O=C1C(=O)N(CCN2CCOCC2)C(c2ccncc2)C1C(=O)c1cc2ccccc2o1 (configuration not stated)	nt	nt	0	nt	nt	nt	nt	nt
CS(=O)(=O)N(CC(=O)Nc1ccc(C(F)(F)F)cc1)c1cccc([N+](=O)[O-])c1	nt	nt	0	nt	nt	nt	nt	nt
O=C(CCCCCCC(=O)Nc1ccccc1O)N/N=C/c1cc(Br)cc([N+](=O)[O-])c1O	nt	nt	0	nt	nt	nt	nt	nt
